Active and inactive are the calls of the source. No cut-off for these calls is given here.
Columns and labels:
[1] = biological target: Cannabinoid receptor 1 (Homo sapiens, UniProt P21554); assay: Displacement of [3H]CP-55,940 from recombinant human CB1 receptor expressed in HEK cells; type: cell-based, HEK293
How it was run: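 Competition binding on membranes of HEK cells transfected with human CB1, using [3H]-CP-55,940 at 0.14 nM (radioligand Kd 0.18 nM). Displacement curves give IC50, converted to Ki by the Cheng-Prusoff equation. Reference ligands run in parallel.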

[2] = biological target: Cannabinoid receptor 2 (Homo sapiens, UniProt P34972); assay: Displacement of [3H]CP-55,940 from recombinant human CB2 receptor expressed in HEK cells; type: cell-based, HEK293
How it was run: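 Competition binding on membranes of HEK cells transfected with human CB2, using [3H]-CP-55,940 at 0.084 nM (radioligand Kd 0.31 nM). Displacement curves give IC50, converted to Ki by the Cheng-Prusoff equation. Reference ligands run in parallel.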

[3] = organism: Homo sapiens; assay: Selectivity index, ratio of Ki for recombinant human CB2 receptor to Ki for recombinant human CB1 receptor
How it was run: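 Index computed as Ki(CB2)/Ki(CB1). Each Ki comes from [3H]-CP-55,940 displacement on transfected HEK membranes (0.14 nM radioligand for CB1, 0.084 nM for CB2) via Cheng-Prusoff.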

[4] = organism: Homo sapiens; assay: Selectivity index, ratio of Ki for recombinant human CB1 receptor to Ki for recombinant human CB2 receptor
How it was run: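 Index computed as Ki(CB1)/Ki(CB2). Each Ki comes from [3H]-CP-55,940 displacement on transfected HEK membranes (0.14 nM radioligand for CB1, 0.084 nM for CB2) via Cheng-Prusoff.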

[5] = system: Rattus norvegicus; assay: Reduction in water intake in Wistar rat at 2 mg/kg, ip administered 30 mins before lights off measured 6 hrs after lights off relative to vehicle-treated control; type: functional, organism-based; parameters: dose 2 mg/kg
How it was run: (§1)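 Wistar rats had free access to 1% w/v sucrose solution, water and regular chow. On test day they were split into groups of n = 15, matched on body weight and on sucrose and food intake over the prior 3 days. Drug was suspended in saline with 0.05% v/v Tween 80 and given ip at 0, 1 or 2 mg/kg (3 mL/kg), 30 min before lights off. Data were analysed by ANOVA with Newman-Keuls test.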

[6] = system: Rattus norvegicus; assay: Reduction in sucrose intake in Wistar rat at 2 mg/kg, ip administered 30 mins before lights off measured 6 hrs after lights off relative to vehicle-treated control; type: functional; parameters: scale not given: the % may be the effect or the level left; details: route intraperitoneal; how it was run: as §1
[7] = system: Rattus norvegicus; assay: Reduction in food intake in Wistar rat at 2 mg/kg, ip administered 30 mins before lights off measured 6 hrs after lights off relative to vehicle-treated control; type: functional, organism-based; parameters: dose 2 mg/kg; how it was run: as §1

Cannabinoid receptor 1, sequence (P21554 whole entry): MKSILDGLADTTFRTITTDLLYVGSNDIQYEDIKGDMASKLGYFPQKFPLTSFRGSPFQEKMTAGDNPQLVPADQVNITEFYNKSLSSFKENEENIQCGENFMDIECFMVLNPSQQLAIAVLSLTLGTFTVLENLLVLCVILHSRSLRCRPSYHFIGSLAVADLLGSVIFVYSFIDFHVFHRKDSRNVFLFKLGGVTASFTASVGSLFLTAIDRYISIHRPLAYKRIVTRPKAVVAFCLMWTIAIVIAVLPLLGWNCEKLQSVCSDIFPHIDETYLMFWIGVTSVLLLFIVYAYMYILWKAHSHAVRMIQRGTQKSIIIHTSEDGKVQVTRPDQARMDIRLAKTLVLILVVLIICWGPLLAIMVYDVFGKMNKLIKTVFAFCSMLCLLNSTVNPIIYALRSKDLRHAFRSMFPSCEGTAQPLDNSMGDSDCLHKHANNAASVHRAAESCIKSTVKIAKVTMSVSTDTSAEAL
Cannabinoid receptor 2, sequence (P34972 whole entry): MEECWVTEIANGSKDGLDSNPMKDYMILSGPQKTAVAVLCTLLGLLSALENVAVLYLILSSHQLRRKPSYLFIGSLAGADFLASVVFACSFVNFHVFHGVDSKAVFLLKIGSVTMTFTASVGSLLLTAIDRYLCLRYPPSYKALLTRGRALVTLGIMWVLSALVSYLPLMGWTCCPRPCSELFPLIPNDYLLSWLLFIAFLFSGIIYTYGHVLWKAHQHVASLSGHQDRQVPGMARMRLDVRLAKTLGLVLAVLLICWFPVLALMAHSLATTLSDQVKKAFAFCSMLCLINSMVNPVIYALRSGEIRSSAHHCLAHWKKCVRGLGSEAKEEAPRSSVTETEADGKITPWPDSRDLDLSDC

Structure (SMILES)	Ki [1]	Ki [2]	Ratio Ki [3]	Ratio Ki [4]	Activity [5]	Activity [6]	Activity [7]
Cc1c(C(=O)NC2CCCCC2)nn(-c2ccc(Cl)cc2Cl)c1-n1c(Cl)ccc1Cl	9.4 nM	19.1 nM	2	0.49			
Cc1c(C(=O)NC2CCCCC2)nn(-c2ccc(Cl)cc2Cl)c1-n1cc2c(c1)CCCC2	2.3 nM	376 nM	164	0.006	inactive	25%	inactive
CCc1c(C(=O)NC2CCCCC2)nn(-c2ccc(Cl)cc2Cl)c1-n1cccc1	3 nM	15.8 nM	5.3	0.19			
CCc1c(C(=O)NC2CCCCC2)nn(-c2ccc(Cl)c(Cl)c2)c1-n1cccc1	15.3 nM	0.51 nM	0.033	30			
Cc1c(C(=O)NC2CCCCC2)nn(-c2ccc(Cl)c(Cl)c2)c1-n1c(Cl)ccc1Cl	5.6 nM	1.3 nM	0.23	4.31			
CCc1c(C(=O)NCc2ccc(Cl)c(Cl)c2)nn(-c2ccc(Cl)cc2Cl)c1-n1cccc1	48.7 nM	455 nM	9.3	0.11			
CCc1c(C(=O)NC2CCCCC2)nn(-c2ccc(Cl)c(Cl)c2)c1-n1c(C)ccc1C	48 nM	1.7 nM	0.035	28.2			
CCc1c(C(=O)NC2CCCCC2)nn(-c2ccc(Cl)cc2Cl)c1-n1c(C)ccc1C	6.7 nM	754 nM	112	0.009			
Cc1c(C(=O)NC2CCCCC2)nn(-c2ccc(Cl)cc2Cl)c1-n1cccc1Cl	7.7 nM	18.3 nM	2.4	0.4			
CCc1c(C(=O)NCc2ccc(Cl)c(Cl)c2)nn(-c2ccc(Cl)c(Cl)c2)c1-n1cccc1	454 nM	29.6 nM	0.065	15.3			
Cc1c(C(=O)NCc2ccc(Cl)c(Cl)c2)nn(-c2ccc(Cl)cc2Cl)c1-n1c(Cl)ccc1Cl	66.1 nM	135 nM	2	0.49			
Cc1c(C(=O)NCc2ccc(Cl)c(Cl)c2)nn(-c2ccc(Cl)c(Cl)c2)c1-n1c(Cl)ccc1Cl	55.6 nM	162 nM	2.9	0.34			
CCc1c(C(=O)NCc2ccc(Cl)c(Cl)c2)nn(-c2ccc(Cl)c(Cl)c2)c1-n1c(C)ccc1C	966 nM	114 nM	0.118	8.49			
CCc1ccc(CC)n1-c1c(C)c(C(=O)NCc2ccc(Cl)c(Cl)c2)nn1-c1ccc(Cl)c(Cl)c1	> 10000 nM	> 10000 nM					
Cc1c(C(=O)NC2CCCCC2)nn(-c2ccc(Cl)c(Cl)c2)c1-n1cccc1Cl	8.6 nM	0.9 nM	0.11	9.56			
CCc1ccc(CC)n1-c1c(C)c(C(=O)NC2CCCCC2)nn1-c1ccc(Cl)c(Cl)c1	136 nM	410 nM	3	0.33			
Cc1c(C(=O)NCc2ccc(Cl)c(Cl)c2)nn(-c2ccc(Cl)cc2Cl)c1-n1cc2c(c1)CCCC2	45.9 nM	72.9 nM	1.6	0.63			
Cc1c(C(=O)NCc2ccc(Cl)c(Cl)c2)nn(-c2ccc(Cl)c(Cl)c2)c1-n1cccc1Cl	74.1 nM	53.9 nM	0.73	1.38			
Cc1c(C(=O)NCc2ccc(Cl)c(Cl)c2)nn(-c2ccc(Cl)cc2Cl)c1-n1cccc1Cl	25.2 nM	98.5 nM	3.9	0.26			
CCc1c(C(=O)NCc2ccc(Cl)c(Cl)c2)nn(-c2ccc(Cl)cc2Cl)c1-n1c(C)ccc1C	56.1 nM	53.1 nM	1.06	0.94			
